{"source": "PubChem BioAssay AID651608", "about": "(The Scripps Research Institute Molecular Screening Center, 2012)", "note": "The other results are listed elsewhere or left out. Calls of active or inactive are those of the source.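 The calls were made as follows: active = average inhibition over triplicates above the hit cutoff set in the earlier primary screen (cut at about 25% in these data); inactive = the rest.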"}
{"molecular_target": "ADP-ribosylation factor GTPase-activating protein 1 (Rattus norvegicus) (UniProt Q62848)", "sequence (Q62848 whole entry, looked up, the tested form may be a part)": "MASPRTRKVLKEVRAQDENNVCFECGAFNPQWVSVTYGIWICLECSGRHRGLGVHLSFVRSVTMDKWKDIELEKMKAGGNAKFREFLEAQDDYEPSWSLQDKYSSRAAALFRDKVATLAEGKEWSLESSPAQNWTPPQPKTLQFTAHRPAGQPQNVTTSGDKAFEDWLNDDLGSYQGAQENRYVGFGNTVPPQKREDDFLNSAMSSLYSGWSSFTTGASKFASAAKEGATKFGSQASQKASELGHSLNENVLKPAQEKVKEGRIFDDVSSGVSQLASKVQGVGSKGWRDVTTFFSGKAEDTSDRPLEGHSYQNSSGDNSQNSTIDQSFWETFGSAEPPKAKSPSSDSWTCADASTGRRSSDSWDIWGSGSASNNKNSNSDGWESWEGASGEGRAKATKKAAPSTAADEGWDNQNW", "experiment": "ARFGAP1 inhibitor hit confirmation, biochemical, fluorescence polarization, triplicate (AID 651608);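 also: 0% = Arfgap1 plus ARF1-GTP with DMSO and 100% = wells lacking Arfgap1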", "settings": "ARFGAP1-stimulated ARF1 GTP hydrolysis, GDP tracer FP; at 16.5 µM; hits give high values", "procedure,_shortened": "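Signal: GDP tracer fluorescence polarization; Material: rat Arfgap1 GAP domain 1-136 plus human ARF1 Δ1-17; Timing: 20 min compound–enzyme pre-incubation, 120 min hydrolysis at 25 °C, 60 min detection; Read-out basis: percent inhibition; Also added: ARF1-GTP (human, Δ1-17); Benchmarks: high control wells lacking Arfgap1; Compound: 16.5 µM single concentration, […]; Repeats: three replicates.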"}
{"smiles": "O=C(O)CSCc1ccc(C(=O)O)o1", "inhibition": "5.16% (inactive)"}
{"smiles": "COc1ccc(C(CNC(=O)c2cccc(S(=O)(=O)Nc3ccccc3Cl)c2)N2CCOCC2)cc1", "note": "(configuration not stated)", "inhibition": "4.17% (inactive)"}
{"smiles": "COc1ccc(-n2nc3c(N4CCC(C(=O)NCc5ccccc5)CC4)nnc(C)c3c2C)cc1", "inhibition": "44% (active)"}
{"smiles": "COc1cccc(CNc2nc(C(F)(F)F)nc3ccccc23)c1", "inhibition": "8.01% (inactive)"}
{"smiles": "Cc1ccc2nc(SCC(=O)N3CC(C)OC(C)C3)nc(=O)n2c1", "note": "(configuration not stated)", "inhibition": "90.3% (active)"}
{"smiles": "COc1ccc(Cl)cc1NC(=O)Cn1nc(-c2ccc(C)cc2)n(C)c1=S", "inhibition": "1.54% (inactive)"}
{"smiles": "O=C(CCc1ccccc1)Nc1ncc([N+](=O)[O-])s1", "inhibition": "-7.17% (inactive)"}
{"smiles": "CC(C)CCSc1ncnc2c1oc1nc3c(cc12)COC(C)(C)C3", "inhibition": "1.56% (inactive)"}
{"smiles": "Cc1ccc2nc(N3C(=O)C(O)=C(C(=O)c4ccco4)C3c3cccc(O)c3)sc2c1", "note": "(configuration not stated)", "inhibition": "18.3% (inactive)"}
{"smiles": "CC1CCc2[nH]c3ccc(C(=O)N(C)CC(=O)Nc4cccc(F)c4)cc3c2C1", "note": "(configuration not stated)", "inhibition": "1.73% (inactive)"}
{"smiles": "CCn1c(SCc2cc(=O)n3ccsc3n2)nc2ccccc21", "inhibition": "-5.82% (inactive)"}
{"smiles": "Cc1ccc(NC(=O)c2ccc(Oc3ncccn3)cc2)cc1", "inhibition": "1.89% (inactive)"}
{"smiles": "COCCNc1cc(-c2ccccc2)nc2cc(-c3cccc(F)c3)nn12", "inhibition": "10.8% (inactive)"}
{"smiles": "Cc1cc(C)cc(NC(=O)C2CCCN(S(=O)(=O)c3ccc4[nH]c(=O)ccc4c3)C2)c1", "note": "(configuration not stated)", "inhibition": "0.48% (inactive)"}
{"smiles": "O=C(Nc1cccc(-c2nc3ccccc3[nH]2)c1)c1ccc(C(=O)Nc2cccc(-c3nc4ccccc4[nH]3)c2)cc1", "inhibition": "60.7% (active)"}
{"smiles": "O=C(/C=C/c1cn(-c2ccccc2)nc1-c1ccc2c(c1)OCCO2)NCCCN1CCOCC1", "inhibition": "13% (inactive)"}
{"smiles": "COc1ccccc1OCC(=O)OCn1c(SC)nnc(C)c1=O", "inhibition": "0.34% (inactive)"}
{"smiles": "O=C(NC1CCCCC1)c1ccc(CNc2c(N3CCOCC3)c(=O)c2=O)cc1", "inhibition": "-1.66% (inactive)"}
{"smiles": "COc1ccc(/C=C2\\SC(=S)N(CCCC(=O)NC3CCCC3)C2=O)cc1OC", "inhibition": "-4.01% (inactive)"}
{"smiles": "CN(C)CCNC(=O)c1ccc(-c2cn3c(-c4ccc(Oc5ccccc5)cc4)cnc3cn2)cc1", "inhibition": "48.8% (active)"}
{"smiles": "CCNS(=O)(=O)c1ccc(NC(=O)Nc2cccc(C(F)(F)F)c2)cc1", "inhibition": "18.2% (inactive)"}
{"smiles": "Cn1c(=O)[nH]c(=O)c2c1nc(N1CCN(CCO)CC1)n2CCSc1nc2ccccc2s1", "inhibition": "-2.06% (inactive)"}
